Screening data from PubChem BioAssay.
Shown are actives, neighbours in structure and some others; about 0.85% of the full set was active somewhere.
CRFR2-BP ag: agonists of CRF-BP/CRF-R2 complex, primary screen, cell-based, HEK293, calcium dye fluorescence, uHTS | CRF-binding protein / CRF receptor 2 complex (human) | calcium dye fluorescence (FLIPR); percent of saturating CRF peptide response | activation, % at 13.2 µM | hit rate 0.46% among 350,000;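 active means activation of at least 50%, plus an integration ratio under a set limit after plate pattern correction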;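 further: plate controls were neutral control wells without compound for no effect and CRF at EC100 for full effect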
OXTR agonist: human OXTR agonists, primary screen, fluorescence, CHO-OTR cells, Fluo-8 calcium; Oxytocin receptor (Homo sapiens), P30559; Fluo-8 calcium fluorescence; normalized: DMSO 0%, oxytocin 100%; activation, % at 3 µM; hit rate 0.32% among 320,000;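 active means activation above the mean of all tested compounds plus 3 SD, cutoff set per screening run, cut at about 20% in these data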;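 further: peak over basal fluorescence ratio from a 100 s FLIPR kinetic read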
TRPML3 agonist: human TRPML3 channel agonists, primary screen, cell-based, HEK293 TRPML3-YFP, Fluo-8 calcium fluorescence, 3 µM. Mucolipin-3 (Homo sapiens), Q8TDD5. hit rate 0.29% among 220,000. activation, % at 3 µM. AID 1448, 2008. 100% = the carbachol control signal;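 active means activation above its plate's cutoff, the mean activation of the plate's test wells plus 3 SD, cut at about 12% in these data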;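 further: 0% = DMSO only wells and 100% = carbachol wells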
Target sequence (Q8TDD5 whole entry, looked up): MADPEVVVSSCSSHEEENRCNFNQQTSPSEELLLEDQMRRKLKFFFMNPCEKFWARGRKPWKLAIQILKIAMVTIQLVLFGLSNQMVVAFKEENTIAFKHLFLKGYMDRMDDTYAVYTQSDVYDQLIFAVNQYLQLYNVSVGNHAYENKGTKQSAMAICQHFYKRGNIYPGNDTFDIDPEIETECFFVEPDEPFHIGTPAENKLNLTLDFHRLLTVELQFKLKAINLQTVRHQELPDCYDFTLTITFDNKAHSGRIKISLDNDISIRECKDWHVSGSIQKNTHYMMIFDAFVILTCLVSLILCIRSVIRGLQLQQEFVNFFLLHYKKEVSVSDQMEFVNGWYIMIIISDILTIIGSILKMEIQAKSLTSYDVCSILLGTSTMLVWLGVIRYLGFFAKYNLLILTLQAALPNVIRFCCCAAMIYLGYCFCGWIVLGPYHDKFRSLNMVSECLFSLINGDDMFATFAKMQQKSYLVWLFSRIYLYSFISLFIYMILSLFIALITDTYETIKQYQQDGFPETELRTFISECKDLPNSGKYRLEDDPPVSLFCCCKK
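Material: HEK293 cells stably carrying human TRPML3-YFP; compound dosing: single dose, 3 µM final nominal compound, 0.3% DMSO final; incubation: 1-h 37 °C dye load, 5-s basal, 120-s post-compound reads; technique: Fluo-8 intracellular calcium fluorescence, excitation 470-495 nm, emission 515-575 nm; read-out basis: percent activation from peak-to-basal fluorescence ratio, scaled between DMSO and carbachol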
V1aR counter: agonists of human V1a receptor, primary screen, counter-screen for OXTR agonist project, fluorescence, CHO-V1R cells. AID 2797, 2010. Fluo-8 calcium fluorescence, agonist mode; 0% DMSO, 100% 3 nM vasopressin. Vasopressin V1a receptor (Homo sapiens), P37288. activation, % at 3 µM. hit rate 0.25% among 320,000;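 active means activation above the mean activation of all tested compounds plus 3 SD, per screening run, cut at about 20% in these data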;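 further: signal is peak over basal fluorescence ratio across a 100 second FLIPR read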
zfTRPN1 agonist: zebrafish TRPN1 channel agonists, primary screen, cell-based, HEK293, calcium fluorescence | transient receptor potential cation channel N1 (TRPN1/NompC), Danio rerio | HEK293 zebrafish TRPN1-YFP, Fluo-8 calcium fluorescence; 100% = response to 87 µM carbachol | activation, % at 3 µM | hit rate 0.18% among 220,000;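 active means activation above its plate's cutoff, the mean activation of test wells on that plate plus 3 SD, cut at about 19% in these data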;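 further: 0% = DMSO alone and 100% = 87 µM carbachol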
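Material – zebrafish TRPN1-YFP in HEK293 cells · Doses – 3 µM single point · Schedule – dye 1 h 37 °C plus 30 min RT · Signal – Fluo-8 calcium fluorescence, excitation 470-495 nm, emission 515-575 nm · Read-out – % activation versus carbachol response · Control set – carbachol high, DMSO low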
OXTR potentiator: human OXTR potentiators, primary screen, fluorescence, CHO-OTR cells, Fluo-8 calcium. AID 2445, 2010. hit rate 0.061% among 320,000. Fluo-8 calcium fluorescence, potentiator mode; 0% = oxytocin EC15, 100% = EC100. activation, % at 3 µM;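 active means activation above that plate's cutoff, the mean activation of tested compounds plus 3 SD, cut at about 6.6% in these data, passing the limit was not always enough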;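 further: 100% uses oxytocin at 75 nM as the full agonist control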
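Assay system: CHO cell line stably expressing human OTR. Reagent: EC15 oxytocin agonist. Dosing: single dose, 3.0 µM nominal final compound concentration. Timing: compound 6 min at room temperature before oxytocin, 100 s read. Signal: kinetic Fluo-8 calcium fluorescence. Controls: oxytocin EC15 low and EC100 high.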
* = called active by the depositor; . = no result given.

SMILES	CRFR2-BP ag	OXTR agonist	TRPML3 agonist	V1aR counter	zfTRPN1 agonist	OXTR potentiator
O=C1CSC(c2cccc([N+](=O)[O-])c2)N1c1c(F)cccc1F (configuration not stated)	-2	-2	0	-1	-4	-8
CC1=NN(c2nc3ccccc3[nH]2)C(=O)C1Cc1ccccc1 (configuration not stated)	-3	0	-1	-2	1	-3
COc1ccc(C(=O)Cn2cnc3ccccc3c2=O)c(OC)c1	54*	.	.	.	.	.
O=[N+]([O-])c1ccc(N/N=C/C=C/c2ccco2)cc1	95*	15	.	12	.	-11
O=C(Nc1ccccc1Cc1ccccc1)c1ccccc1NS(=O)(=O)c1ccc(Cl)s1	35	14	5	11	19*	-14
O=C(COc1ccccc1)NNC(=S)NC(=O)c1ccc(Cl)cc1Cl	69*	0	1	-1	0	-11
CCOC(=O)c1ccc(Cl)c(NC(=O)c2ccc(-c3ccccc3)cc2)c1	-1	0	0	1	2	-5
Cc1ccccc1NS(=O)(=O)c1cc2c(cc1C)NC(=O)CO2	60*	0	.	2	.	-4
CCOc1cc(/C=C2\SC(=S)N(Nc3ccccc3)C2=O)ccc1O	14	47*	16*	27*	22*	-18
CCOC(=O)C1=NN(C(=O)c2ccc(C)cc2)C(O)(c2ccc(Cl)cc2)C1 (configuration not stated)	90*	37*	18*	32*	25*	-20
O=C1NC(=Nc2ccccc2Cl)S/C1=C\c1cc([N+](=O)[O-])ccc1O	61*	15	.	15	.	-4
CCOC(=O)c1ccc2c(c1)N(CC#N)C(=O)C(C)(C)O2	-4	-3	3	-1	1	-4
Oc1ccccc1N=Cc1c(O)ccc2ccccc12	123*	.	5	.	11	.
Cc1ccc2nc(/C(C#N)=C\c3ccc([N+](=O)[O-])o3)[nH]c2c1	55*	9	3	6	8	-12
CCN1C(=O)c2cccc3c(S(=O)(=O)NCc4ccccc4)ccc1c23	-2	1	.	2	.	-8
CCOC(=O)c1[nH]c(C)c(C(=O)N2CCN(c3ccc(OC)cc3)CC2)c1C	2	1	1	3	0	-17
CN(C(=O)c1ccc(NC(=O)Cc2ccc([N+](=O)[O-])cc2)cc1)C1CC1	37	38*	.	30*	.	-9
CNC(=O)CCC(=O)Nc1ccc(C)cc1	2	1	1	0	0	-11
CCS(=O)(=O)N1CCC(C(=O)N2CCOCC2)CC1	-3	0	1	1	2	1
CCOc1cc(/C=C/c2cccc[n+]2C)ccc1OCC(=O)Nc1ccc(C)cc1	1	0	.	0	.	-7
Cc1sccc1C1C(C#N)=C(N)SC(N)=C1C#N	.	9	1	8	3	-7
CCCCC(=O)NC(=S)NNC(=O)c1ccc(OC)cc1	85*	3	0	2	-1	-5
CN(C)/C=C1/C(=O)N(c2ccc([N+](=O)[O-])cc2)N=C1c1ccccc1	.	0	0	0	0	-9
CN(C)c1ccc(C=C2SC(=S)N(Cc3ccco3)C2=O)cc1	169*	.	.	.	.	.
O=C(Nc1ccccc1)c1ccccc1NS(=O)(=O)c1ccc(Cl)s1	29	10	16*	11	29*	-13
SMILES	CRFR2-BP ag	OXTR agonist	TRPML3 agonist	V1aR counter	zfTRPN1 agonist	OXTR potentiator
Cc1ccc(C(=O)N2CC(=O)Nc3ccc(F)cc3C2c2ccccc2)cc1[N+](=O)[O-] (configuration not stated)	0	4	-1	4	0	-7
CCCn1c(SCC(=O)N2CC(=O)Nc3ccccc32)nc2ccccc21	56*	-1	-1	1	-1	-3
Cc1cccn2c(=O)nc(SCC(=O)NC3CCCCC3)nc12	3	0	.	0	.	-7
CC(C)(C)C(=O)NC(=S)NNC(=O)C(c1ccccc1)c1ccccc1	192*	89*	114*	127*	168*	-9
N=c1c2c(-c3ccccc3)c(-c3ccccc3)n(Cc3ccco3)c2ncn1Cc1ccco1	34	36*	2	36*	3	-30
Cc1cc(C2C(C#N)=C(N)SC(N)=C2C#N)c(C)s1	104*	13	2	9	2	-10
COc1ccccc1C(=O)NC(=S)NNC(=O)c1sc2ccccc2c1Cl	251*	46*	1	25*	3	-10
CCOc1cc(/C=C/c2cccc[n+]2C)ccc1O	59*	1	.	0	.	1
Cc1cc(C)nc(/N=C(\N)Nc2ccc(S(=O)(=O)O)cc2)n1	-1	.	1	.	1	.
CCN(CC)S(=O)(=O)c1ccc(N2CCCCC2)c(NC(=O)/C(C#N)=C/c2ccc(OC)cc2)c1	2	-1	0	1	1	-7
O=C1c2ccccc2C(=O)N1c1ncc(Cc2ccc(Cl)cc2)s1	208*	2	1	2	-1	-5
COc1cccc2c1C(=O)c1c(O)c3c(c(O)c1C2=O)CC(O)(C(C)=O)CC3OC1CC(N(C)C)C(O)C(C)O1 (configuration not stated)	89*	.	.	.	.	.
N#CCC(=O)Nc1ccc(C(=O)NCCc2c[nH]c3ccccc23)cc1	-1	-1	.	-1	.	-12
CSc1nc(C)cc(-c2cc(C(=O)Nc3ccccc3)on2)n1	.	-2	.	1	.	-10
COc1ccc(C(=O)NNC(=S)NC(=O)c2cccs2)cc1	43	13	.	9	.	-15
CCC(NC(=O)Nc1nnc(C(F)(F)F)s1)(C(F)(F)F)C(F)(F)F	48	12	23*	12	26*	-11
CN(C)c1ccc(/C=C/C(=O)c2c(O)c3ccccc3oc2=O)cc1	129*	10	7	8	13	-8
O=C(NCc1ccco1)C1CCCN(c2nnc(-n3cccc3)s2)C1 (configuration not stated)	-3	0	.	-1	.	2
